Measurements as given in paper PMC5045800 (Journal of chromatography. B, Analytical technologies in …, 2016).

Experiments:
[1] = Stability of oncrasins in rat plasma; type: in vitro ADME; settings: for Stability after 2 h at room temperature: bench-top, 2 h (data not shown); for Three freeze-thaw cycles stability, percent of nominal concentration: freeze −80°C / thaw RT; for Three freeze-thaw cycles stability, percent of nominal concentration / Long term -80°C (14 days) stability, percent of nominal concentration / Short-term (1h) stability, percent of nominal concentration: n=3, mean ± SD; for Short-term (1h) stability, percent of nominal concentration: room temperature bench-top 1 h
Procedure, shortened: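 Blank rat plasma was spiked at low and high QC levels, three replicates per level, then measured by LC-MS/MS against freshly prepared samples at the same concentrations. Results are percent of nominal. Short-term bench-top: room temperature for 1, 2 and 3 h. Freeze-thaw: three cycles of −80°C freezing and room-temperature thawing. Long-term: 14 days of storage.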

[2] = Stability of processed sample; type: in vitro ADME, rat; settings: plasma extracts; for Deviation from nominal concentration after 24 h in the auto-sampler: 24 h at 15°C (data not shown); for Auto-sampler at 15°C (1h) stability, percent of nominal concentration: n=3, mean ± SD
Procedure, shortened: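 Spiked rat plasma (50 μL) was mixed with 100 μL acetonitrile internal-standard working solution (125 ng/mL) and centrifuged at 20,800 x g for 5 min at 4°C. The supernatant extracts were held in the auto-sampler at 15°C for 1 h and 24 h. They were then compared with freshly obtained extracts at low and high QC levels in triplicate, by LC-MS/MS.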

[3] = Pharmacokinetic study in rats after intravenous oncrasin-266 formulation; type: in vivo, Sprague-Dawley rats; settings: mean ± SD, n=5; for AUC / Cmax: rat plasma; for Cl / Vd / t1/2: rat
Procedure, shortened: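 Male adult Sprague-Dawley rats received the prodrug formulation IV through a jugular vein cannula at 10, 25 or 50 mg/kg (n=5 per dose). Blood (200 μL) was drawn predose and at 0.0167 to 48 h into heparinized tubes. Plasma was spun at 20,800 x g for 3 min and kept at −80°C. Urine was collected over 0–24 h. Analytes were quantified by validated LC-MS/MS. Each rat's profile was analysed noncompartmentally.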

[4] = analyte after I.V. oncrasin-266 formulation 10 mg/kg
[5] = analyte after I.V. oncrasin-266 formulation 25 mg/kg
[6] = analyte after I.V. oncrasin-266 formulation 50 mg/kg

SMILES	Stability after 2 h at room temperature [1]	Deviation from nominal concentration after 24 h in the auto-sampler [2] [%]	AUC [3, 4] [ng·h/mL]	Cmax [3, 4] [ng/mL]	AUC [3, 5] [ng·h/mL]	Cmax [3, 5] [ng/mL]	AUC [3, 6] [ng·h/mL]	Cmax [3, 6] [ng/mL]	Cl [3, 4] [L/kg]	Vd [3, 4] [L/kg]	t1/2 [3, 4] [h]	Cl [3, 5] [L/kg]	Vd [3, 5] [L/kg]	t1/2 [3, 5] [h]	Cl [3, 6] [L/kg]	Vd [3, 6] [L/kg]	t1/2 [3, 6] [h]	other results
OCc1cn(Cc2cccc(Cl)c2)c2ccccc12 [Oncrasin-72]	remained stable	≤ 15	2220 ± 330	15550 ± 5330	7150 ± 1960	52440 ± 16750	23700 ± 7950	54790 ± 30600	4.56 ± 0.7	45.06 ± 16.70	7.01 ± 2.81	3.62 ± 0.77	42.55 ± 24.3	7.74 ± 3.95	2.30 ± 0.74	27.78 ± 10.36	8.28 ± 1.34	Three freeze-thaw cycles stability, percent of nominal concentration ([1]; nominal 2 ng/mL): 97.53 ± 5.94%; Three freeze-thaw cycles stability, percent of nominal concentration ([1]; nominal 200 ng/mL): 101.23 ± 10.03%; Long term -80°C (14 days) stability, percent of nominal concentration ([1]; nominal 2 ng/mL): 95.02 ± 8.54%; Long term -80°C (14 days) stability, percent of nominal concentration ([1]; nominal 200 ng/mL): 89.14 ± 0.49%; Short-term (1h) stability, percent of nominal concentration ([1]; nominal 2 ng/mL): 94.87 ± 5.31%; Short-term (1h) stability, percent of nominal concentration ([1]; nominal 200 ng/mL): 110.55 ± 3.0%; Auto-sampler at 15°C (1h) stability, percent of nominal concentration ([2]; nominal 2 ng/mL): 94.90 ± 2.54%; Auto-sampler at 15°C (1h) stability, percent of nominal concentration ([2]; nominal 200 ng/mL): 98.05 ± 6.15%
O=Cc1cn(Cc2cccc(Cl)c2)c2ccccc12 [NSC-741908]	remained stable	≤ 15	500 ± 420	1560 ± 1550	110 ± 30	330 ± 120	680 ± 420	2140 ± 1730	75.73 ± 86.14	47.04 ± 33.52	1.19 ± 0.93	254.62 ± 108.12	443.15 ± 71.91	1.31 ± 0.39	103.60 ± 67.32	137.64 ± 33.49	1.16 ± 0.52	Three freeze-thaw cycles stability, percent of nominal concentration ([1]; nominal 1 ng/mL): 110.20 ± 6.79%; Three freeze-thaw cycles stability, percent of nominal concentration ([1]; nominal 100 ng/mL): 95.15 ± 4.53%; Long term -80°C (14 days) stability, percent of nominal concentration ([1]; nominal 1 ng/mL): 112.67 ± 2.45%; Long term -80°C (14 days) stability, percent of nominal concentration ([1]; nominal 100 ng/mL): 93.46 ± 5.62%; Short-term (1h) stability, percent of nominal concentration ([1]; nominal 1 ng/mL): 101.00 ± 12.58%; Short-term (1h) stability, percent of nominal concentration ([1]; nominal 100 ng/mL): 99.21 ± 5.62%; Auto-sampler at 15°C (1h) stability, percent of nominal concentration ([2]; nominal 1 ng/mL): 113.44 ± 6.90%; Auto-sampler at 15°C (1h) stability, percent of nominal concentration ([2]; nominal 100 ng/mL): 100.25 ± 2.67%
